Data from ChEMBL document CHEMBL4680237, “In situ click chemistry-based rapid discovery of novel HIV-1 NNRTIs by exploiting the hydrophobic channel and tolerant regions of NNIBP” (Eur J Med Chem, 2020).
pEC50: −log10 of the molar value.

Tests used:
[1] = biological target: Human immunodeficiency virus type 1 reverse transcriptase (Human immunodeficiency virus 1) (UniProt Q72547); experiment: Inhibition of HIV-1 reverse transcriptase assessed as reduction in biotin-dUTP incorporation in to cDNA chain at 0.267 uM in presence of DIG-dUTP, biotin-dUTP and dTTP measured after 1 hr by ELISA relative to control
Outline: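 ELISA for HIV-1 RT: enzyme with reconstituted template, DIG-dUTP, biotin-dUTP and dTTP in buffer ± inhibitor, 1 h at 37°C. Product captured on streptavidin-coated plate 2 h at 37°C, then anti-DIG-POD 1 h at 37°C, ABTS substrate, OD405. % inhibition calculated from OD with/without inhibitor and without RT.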

[2] = test system: Human immunodeficiency virus 1; experiment: Antiviral activity against HIV1 3B infected in human MT4 cells assessed as reduction in virus-induced cell death incubated for 5 days by MTT assay; assay type: functional, organism-based; conditions: Human immunodeficiency virus 1, 3B, MT4, 120 h
Outline: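 MT-4 cells (6×10^5 cells/mL) infected with HIV-1 at 100-300 CCID50; serial 5-fold compound dilutions added at infection, triplicate wells. After 5 days, viability was read by MTT at 540 and 690 nm, using the median absorbance of three wells. EC50 is the concentration giving 50% protection against virus cytopathic effect.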

[3] = test system: Human immunodeficiency virus 1; experiment: Antiviral activity against HIV1 RES056 infected in human MT4 cells assessed as reduction in virus-induced cell death incubated for 5 days by MTT assay; assay type: functional, organism-based; conditions: Human immunodeficiency virus 1, RES056, MT4, 120 h
Outline: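 MT-4 cells (6×10^5 cells/mL) infected with HIV-1 at 100-300 CCID50; serial 5-fold compound dilutions added at infection, triplicate wells. After 5 days, viability was read by MTT at 540 and 690 nm, using the median absorbance of three wells.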

[4] = Cytotoxicity against human MT4 cells assessed as reduction in cell viability after 5 days by MTT assay; assay type: cell-based; conditions: time 5 day
Outline: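 Mock-infected MT-4 cells (6×10^5 cells/mL) were run in parallel with serial 5-fold compound dilutions in triplicate wells. After 5 days, viability was read by MTT (540/690 nm) as the median of three wells. CC50 is the concentration reducing OD540 of the mock-infected control by 50%.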

[5] = Selectivity index, ratio of CC50 for cytotoxicity against human MT4 cells to EC50 for antiviral activity against HIV1 3B infected in human MT4 cells; assay type: toxicity, cell-based; conditions: read-out: Ratio CC50/EC50
Outline: (§1)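 SI computed as CC50 in mock-infected MT-4 cells divided by EC50 against the given HIV-1 strain, both from the 5-day MTT assay.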

[6] = Selectivity index, ratio of CC50 for cytotoxicity against human MT4 cells to EC50 for antiviral activity against HIV1 RES056 infected in human MT4 cells; assay type: toxicity, cell-based; conditions: read-out: Ratio CC50/EC50; outline: as §1

| Compound | inhibition [1] [%] | pEC50 [2] | pEC50 [3] | CC50 at 120 h [4] [nM] | selectivity ratio [5] | selectivity ratio [6] |
| --- | --- | --- | --- | --- | --- | --- |
| Cc1cc(C#N)cc(C)c1Oc1nc(NC2CCN(Cc3cn(Cc4ccccc4[N+](=O)[O-])nn3)CC2)nc2ccsc12 | 51.9 | 8.21 | 5.93 | 7660 | 1250 | 7 |
| O=C1Nc2ccc(Cl)cc2[C@@](C#CC2CC2)(C(F)(F)F)O1 [EFAVIRENZ] |  | 8.33 |  | > 6380 |  |  |
| Cc1cc(C#N)cc(C)c1Oc1nc(NC2CCN(Cc3cn(Cc4ccccc4C#N)nn3)CC2)nc2ccsc12 | 50.3 | 8.18 | 5.54 | 16200 | 2440 | 6 |
| Cc1cc(C#N)cc(C)c1Oc1nc(NC2CCN(Cc3cn(CC(=O)Nc4ccc(S(C)(=O)=O)cc4)nn3)CC2)nc2ccsc12 | 60.1 | 8.18 | 5.70 | 19800 | 2970 | 10 |
| Cc1cc(C#N)cc(C)c1Oc1nc(NC2CCN(C(=O)c3cn(CC(=O)N4CCOCC4)nn3)CC2)nc2ccsc12 | 71.8 |  |  |  |  |  |
| Cc1ccccc1Cn1cc(CN2CCC(Nc3nc(Oc4c(C)cc(C#N)cc4C)c4sccc4n3)CC2)nn1 | 44.8 |  |  |  |  |  |
| Cc1cc(-c2cn(Cc3ccc(Cl)cc3)nn2)cc(C)c1Oc1nc(NC2CCN(Cc3ccc(S(N)(=O)=O)cc3)CC2)nc2ccsc12 | 70.8 | 7.50 | < 5.47 | 3390 | 108 | < 1 |
| Cc1cc(C#N)cc(C)c1Oc1nc(NC2CCN(C(=O)c3cn(CC(=O)Nc4ccccc4)nn3)CC2)nc2ccsc12 | 80.2 |  |  |  |  |  |
| Cc1ccnc2c1NC(=O)c1cccnc1N2C1CC1 [NEVIRAPINE] |  | 6.79 | < 5.02 | > 9510 | > 58 |  |
| Cc1cc(C#N)cc(C)c1Oc1nc(Nc2ccc(C#N)cc2)nc(N)c1Br [ETRAVIRINE] | 32.7 | 8.29 |  | > 4590 | > 889 | > 101 |
| Cc1ccccc1Cn1cc(C(=O)N2CCC(Nc3nc(Oc4c(C)cc(C#N)cc4C)c4sccc4n3)CC2)nn1 | 75.8 |  |  |  |  |  |
| Cc1cc(-c2cn(CCc3ccsc3)nn2)cc(C)c1Oc1nc(NC2CCN(Cc3ccc(S(N)(=O)=O)cc3)CC2)nc2ccsc12 | 72.5 | 7.68 | 5.21 | 11700 | 552 | 1.88 |
| Cc1cc(C#N)cc(C)c1Oc1nc(NC2CCN(Cc3ccc(S(N)(=O)=O)cc3)CC2)nc2ccsc12 | 44 |  | 7.51 | > 227000 | > 159000 | > 7420 |
| Cc1cc(C#N)cc(C)c1Oc1nc(NC2CCN(Cc3cn(Cc4ccc(C#N)cc4)nn3)CC2)nc2ccsc12 |  | 6.68 | 4.74 | 110000 | 525 | 6 |
| Cc1cc(C#N)cc(C)c1Oc1nc(NC2CCN(Cc3cn(CC(=O)N4CCOCC4)nn3)CC2)nc2ccsc12 | 69.7 | 8.36 | 5.35 | > 212000 | > 48500 | > 48 |
| Cc1cc(C#N)cc(C)c1Oc1nc(NC2CCN(Cc3cn(Cc4ccc(S(N)(=O)=O)cc4)nn3)CC2)nc2ccsc12 | 42 | 8.27 | 6.17 | 20700 | 3880 | 31 |
| Cc1cc(-c2cn(CC(=O)N3CCCC3)nn2)cc(C)c1Oc1nc(NC2CCN(Cc3ccc(S(N)(=O)=O)cc3)CC2)nc2ccsc12 | 74 | 7.59 | 5.22 | 17600 | 682 | 3 |
| Cc1cc(C#N)cc(C)c1Oc1nc(NC2CCN(Cc3cn([C@H]4C[C@H](n5cc(C)c(=O)[nH]c5=O)O[C@@H]4CO)nn3)CC2)nc2ccsc12 | 57.1 | 7.08 | 4.98 | 149000 | 1800 | 14 |

Continued, in another order:

| inhibition [1] [%] | Compound | pEC50 [2] | pEC50 [3] | CC50 at 120 h [4] [nM] | selectivity ratio [5] | selectivity ratio [6] |
| --- | --- | --- | --- | --- | --- | --- |
| 89.1 | Cc1cc(C#N)cc(C)c1Oc1nc(NCCc2cn(Cc3ccccc3[N+](=O)[O-])nn2)nc2ccsc12 |  |  |  |  |  |
| 72.4 | Cc1cc(C#N)cc(C)c1Oc1nc(NCCc2cn(Cc3ccc(S(N)(=O)=O)cc3)nn2)nc2ccsc12 |  |  |  |  |  |
| 46.1 | Cc1ccc(Cn2cc(CN3CCC(Nc4nc(Oc5c(C)cc(C#N)cc5C)c5sccc5n4)CC3)nn2)cc1 | 8.14 | < 5.33 | 4720 | 650 | < 1 |
| 71.1 | Cc1cc(C#N)cc(C)c1Oc1nc(NCCc2cn(Cc3ccc(C(N)=O)cc3)nn2)nc2ccsc12 |  |  |  |  |  |
| 66.6 | Cc1cc(C#N)cc(C)c1Oc1nc(NC2CCN(Cc3cn(Cc4ccc(C(N)=O)cc4)nn3)CC2)nc2ccsc12 | 8.48 | 6.32 | > 210000 | > 64100 | > 437 |
| 91.8 | Cc1cccc(Cn2cc(CCNc3nc(Oc4c(C)cc(C#N)cc4C)c4sccc4n3)nn2)c1 |  |  |  |  |  |
| 75.6 | Cc1cc(C#N)cc(C)c1Oc1nc(NCCc2cn(Cc3ccccc3Cl)nn2)nc2ccsc12 |  |  |  |  |  |
| 86.7 | Cc1cc(C#N)cc(C)c1Oc1nc(NCCc2cn(CC(=O)N3CCOCC3)nn2)nc2ccsc12 |  |  |  |  |  |
